This is an account of results in ChEMBL document CHEMBL3112407 (Bioorg Med Chem Lett, 2014).

The target in experiment [1] is T1, Epidermal growth factor receptor (Homo sapiens, UniProt P00533).
In experiment [2] the test system is NCI-N87. Briefly: cells. In kind it is functional, cell-based. To be noted: Homo sapiens, NCI-N87, 72 h.
Experiment [3] deals with A-431. Briefly: cells. In kind it is functional, cell-based. To be noted: Homo sapiens, A-431, 72 h.
The subject of experiment [4] is NCI-H1975. Kind of experiment: cells. To be noted: Homo sapiens, NCI-H1975, 72 h. In kind it is functional, cell-based.
A short description of the next experiment: cells. In kind it is functional, cell-based. To be noted: Homo sapiens, Calu-3, 72 h.
For experiment [5], the system named is BT-474. Kind of experiment: cells. The format is functional, cell-based. To be noted: Homo sapiens, BT-474, 72 h.
Experiment [6] addresses T1, Epidermal growth factor receptor. In kind it is cell-based, KB.
Experiment [7] concerns the target Receptor tyrosine-protein kinase erbB-2 (Homo sapiens, UniProt P04626). Briefly: Inhibition of HER2 (unknown origin) after 10 mins.
For experiment [8], the system named is NCI-N87. Briefly: Ratio of erlotinib IC50 to compound IC50 for human NCI-N87 cells. The format is functional. Put shortly: (§1)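 MTT growth assay: cells in ATCC-recommended medium with 10% FBS, seeded at 5.0 × 10³ cells/well, adhered overnight at 37 °C, 5% CO₂. Compound added, then 72 h incubation. MTT added for 4 h. Absorbance read at 550 nm, corrected at 690 nm. IC₅₀ from nonlinear regression of concentration–response data. Ratio is the reference-drug IC₅₀ over the compound IC₅₀ from this assay.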

For experiment [9], the system named is A-431. Briefly: Ratio of erlotinib IC50 to compound IC50 for human A431 cells. In kind it is functional. Put shortly:
as §1

The subject of experiment [10] is NCI-N87. Briefly: Ratio of gefitinib IC50 to compound IC50 for human NCI-N87 cells. In kind it is functional. Put shortly: as §1
For experiment [11], the system named is Calu-3. Kind of experiment: Ratio of gefitinib IC50 to compound IC50 for human Calu3 cells. In kind it is functional. Put shortly: as §1
Experiment [12] deals with BT-474. Briefly: Ratio of gefitinib IC50 to compound IC50 for human BT474 cells. In kind it is functional. The procedure, abridged:
as §1

For experiment [13], the system named is A-431. Briefly: Ratio of gefitinib IC50 to compound IC50 for human A431 cells. The format is functional. The procedure, abridged:
as §1

Experiment [14] has as its system BT-474. Briefly: Ratio of erlotinib IC50 to compound IC50 for human BT474 cells. In kind it is functional. Put shortly:
as §1

Experiment [15] has as its system NCI-H1975. Kind of experiment: Ratio of erlotinib IC50 to compound IC50 for human NCI-H1975 cells. The format is functional. The procedure, abridged:
as §1

The subject of experiment [16] is Calu-3. Briefly: Ratio of erlotinib IC50 to compound IC50 for human Calu3 cells. In kind it is functional. Put shortly:
as §1

Experiment [17] concerns NCI-H1975. Briefly: Ratio of gefitinib IC50 to compound IC50 for human NCI-H1975 cells. The format is functional. The procedure, abridged:
as §1

Structures are written as SMILES. A value given as a limit tells only on which side of the number the result lay.

T1 sequence (P00533 whole entry): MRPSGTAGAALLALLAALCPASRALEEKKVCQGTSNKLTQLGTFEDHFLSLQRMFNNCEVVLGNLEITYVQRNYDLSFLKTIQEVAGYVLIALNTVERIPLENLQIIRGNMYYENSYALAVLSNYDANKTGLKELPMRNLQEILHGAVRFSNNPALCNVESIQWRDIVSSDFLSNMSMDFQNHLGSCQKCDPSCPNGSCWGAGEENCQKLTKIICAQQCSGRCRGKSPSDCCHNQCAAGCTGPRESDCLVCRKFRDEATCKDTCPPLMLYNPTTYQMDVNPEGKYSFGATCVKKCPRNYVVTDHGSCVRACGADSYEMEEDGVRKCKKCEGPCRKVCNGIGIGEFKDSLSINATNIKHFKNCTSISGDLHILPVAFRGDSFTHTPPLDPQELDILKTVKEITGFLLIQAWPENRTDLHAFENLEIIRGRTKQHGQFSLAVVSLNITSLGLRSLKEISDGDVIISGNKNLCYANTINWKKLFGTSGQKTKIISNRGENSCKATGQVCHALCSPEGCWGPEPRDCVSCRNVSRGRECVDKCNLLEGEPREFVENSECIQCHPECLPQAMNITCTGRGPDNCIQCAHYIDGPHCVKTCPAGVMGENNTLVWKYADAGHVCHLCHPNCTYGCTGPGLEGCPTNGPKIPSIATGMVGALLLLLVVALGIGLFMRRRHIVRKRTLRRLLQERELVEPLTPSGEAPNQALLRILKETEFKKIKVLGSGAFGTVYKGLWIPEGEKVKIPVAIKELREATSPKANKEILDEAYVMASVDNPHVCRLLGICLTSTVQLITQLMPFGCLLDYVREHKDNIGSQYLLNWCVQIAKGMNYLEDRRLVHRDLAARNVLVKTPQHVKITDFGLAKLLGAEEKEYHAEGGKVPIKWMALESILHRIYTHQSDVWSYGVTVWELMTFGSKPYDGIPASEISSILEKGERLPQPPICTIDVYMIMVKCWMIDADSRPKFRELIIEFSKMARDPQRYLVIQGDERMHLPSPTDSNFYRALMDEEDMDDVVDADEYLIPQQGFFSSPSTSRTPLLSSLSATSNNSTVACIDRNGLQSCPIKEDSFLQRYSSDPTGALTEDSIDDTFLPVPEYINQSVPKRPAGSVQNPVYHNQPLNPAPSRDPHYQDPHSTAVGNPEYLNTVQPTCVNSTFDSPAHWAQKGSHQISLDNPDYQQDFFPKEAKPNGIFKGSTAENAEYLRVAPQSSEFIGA
Chain of Receptor tyrosine-protein kinase erbB-2 (P04626 whole entry): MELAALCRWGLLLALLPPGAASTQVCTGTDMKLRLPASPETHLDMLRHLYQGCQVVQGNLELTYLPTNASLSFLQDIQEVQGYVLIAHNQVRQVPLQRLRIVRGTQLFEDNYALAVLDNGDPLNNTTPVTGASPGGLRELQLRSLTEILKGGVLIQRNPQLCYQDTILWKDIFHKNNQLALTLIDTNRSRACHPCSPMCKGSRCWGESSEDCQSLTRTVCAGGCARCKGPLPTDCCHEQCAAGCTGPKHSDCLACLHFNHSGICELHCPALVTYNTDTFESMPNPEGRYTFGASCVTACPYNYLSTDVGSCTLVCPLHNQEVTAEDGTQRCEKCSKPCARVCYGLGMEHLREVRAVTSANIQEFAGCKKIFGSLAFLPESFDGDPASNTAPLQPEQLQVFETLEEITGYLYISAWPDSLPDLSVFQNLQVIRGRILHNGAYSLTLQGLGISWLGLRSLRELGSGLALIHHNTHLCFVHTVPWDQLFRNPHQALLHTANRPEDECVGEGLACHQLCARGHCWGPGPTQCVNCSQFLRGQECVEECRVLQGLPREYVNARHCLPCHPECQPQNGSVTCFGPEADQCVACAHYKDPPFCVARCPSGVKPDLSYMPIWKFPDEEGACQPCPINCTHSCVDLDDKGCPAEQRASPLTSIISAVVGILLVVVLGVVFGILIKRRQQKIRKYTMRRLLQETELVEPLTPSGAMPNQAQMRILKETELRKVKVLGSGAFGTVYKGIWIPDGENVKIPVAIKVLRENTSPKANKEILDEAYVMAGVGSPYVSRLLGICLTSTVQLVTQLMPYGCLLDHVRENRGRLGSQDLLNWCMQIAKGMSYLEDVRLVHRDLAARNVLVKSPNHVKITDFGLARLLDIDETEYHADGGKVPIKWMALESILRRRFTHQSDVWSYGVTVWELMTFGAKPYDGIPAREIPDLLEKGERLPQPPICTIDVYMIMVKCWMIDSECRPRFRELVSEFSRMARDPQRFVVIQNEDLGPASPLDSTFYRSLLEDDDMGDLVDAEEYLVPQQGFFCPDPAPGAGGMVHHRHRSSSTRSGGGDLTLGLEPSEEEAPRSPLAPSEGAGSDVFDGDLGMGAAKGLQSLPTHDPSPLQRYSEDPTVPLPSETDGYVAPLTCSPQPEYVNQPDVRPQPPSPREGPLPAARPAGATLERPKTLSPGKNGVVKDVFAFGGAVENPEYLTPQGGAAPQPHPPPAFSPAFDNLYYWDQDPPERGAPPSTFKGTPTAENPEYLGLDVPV

Usually IC50 stands for the concentration that gives 50% inhibition. Lower therefore signals inhibition by little substance. Consider `C#Cc1cccc(Nc2ncnc3cc4c(cc23)N(C(=O)/C=C/CN2CCOCC2)CCO4)c1`, for which the IC50 was determined as 0.012 µM in experiment [1]; 0.6 µM with NCI-N87 [2]; 0.53 µM with A-431 [3]; 0.77 µM in the experiment with NCI-H1975 [4]; 1.01 µM in the experiment “cells”; 1.39 µM in the experiment on BT-474 [5]. Further, the IC50 in experiment [6] came out at 0.64 µM; in experiment [7], 0.93 µM.

For `C#Cc1cccc(Nc2ncnc3cc4c(cc23)N(C(=O)/C=C/CN2CCN(C)CC2)CCO4)c1`, the IC50 in experiment [1] was determined as 0.016 µM; with NCI-N87 [2], 0.22 µM; with A-431 [3], 0.48 µM; with NCI-H1975 [4], 1.46 µM; in the experiment “cells”, 2.06 µM; in the experiment with BT-474 [5] it was 1.33 µM. The IC50 was 0.78 µM in [6] and 1.11 µM in [7].

As for `C#Cc1cccc(Nc2ncnc3cc4c(cc23)N(C(=O)/C=C/CN2CCCC2)CCO4)c1`, the IC50 in experiment [1] turned out to be 0.003 µM; in the experiment on NCI-N87 [2], 0.12 µM; with A-431 [3], 0.11 µM; in the experiment with NCI-H1975 [4], 0.32 µM; in “cells” it was 0.71 µM; in the experiment with BT-474 [5] it was 0.33 µM. In addition, the IC50 in experiment [6] was 0.06 µM; in experiment [7] it was 0.23 µM.

On to `C#Cc1cccc(Nc2ncnc3cc4c(cc23)N(C(=O)/C=C/CN2CCCCC2)CCCO4)c1`, for which the IC50 in the experiment with NCI-N87 [2] was above 10 µM; in the experiment on A-431 [3], above 10 µM; in the experiment on NCI-H1975 [4], 8.59 µM; in the experiment “cells”, above 10 µM; with BT-474 [5] it was above 10 µM; in experiment [6], above 10 µM.

On to `C#Cc1cccc(Nc2ncnc3cc4c(cc23)N(C(=O)/C=C/CN(CC)CC)CCCO4)c1`, for which the IC50 is above 10 µM with NCI-N87 [2]; 2.16 µM in the experiment with A-431 [3]; above 10 µM in the experiment on NCI-H1975 [4]; above 10 µM in “cells”; above 10 µM in the experiment on BT-474 [5]; above 10 µM in [6].

With `C#Cc1cccc(Nc2ncnc3cc4c(cc23)N(C(=O)/C=C/CN2CCN(C)CC2)CCCO4)c1`, the IC50 (in the experiment on NCI-N87 [2]; in the experiment with A-431 [3]; in the experiment on NCI-H1975 [4]; in the experiment “cells”; with BT-474 [5]; in [6]) was above 10 µM each time.

With `C#Cc1cccc(Nc2ncnc3cc4c(cc23)N(C(=O)/C=C/CN2CCC(C)CC2)CCCO4)c1`, the IC50 (with NCI-N87 [2]; in the experiment with A-431 [3]; with NCI-H1975 [4]; in the experiment “cells”; in the experiment with BT-474 [5]; in [6]) was above 10 µM each time.

Turning to `C#Cc1cccc(Nc2ncnc3cc4c(cc23)N(C(=O)/C=C/CN(CC)CC)CCO4)c1`, the IC50 was found to be 0.005 µM in experiment [1]; 0.15 µM with NCI-N87 [2]; 0.19 µM in the experiment with A-431 [3]; 0.68 µM in the experiment with NCI-H1975 [4]; 0.35 µM in the experiment “cells”; 0.55 µM in the experiment on BT-474 [5]. In addition, the IC50 stood at 0.042 µM in experiment [6] and 0.25 µM in experiment [7].

For `C#Cc1cccc(Nc2ncnc3cc4c(cc23)N(C(=O)/C=C/CN2CCOCC2)CCCO4)c1`, the IC50 (with NCI-N87 [2]; in the experiment with A-431 [3]; in the experiment on NCI-H1975 [4]; in the experiment “cells”; with BT-474 [5]; in experiment [6]) was above 10 µM in each case.

With `C#Cc1cccc(Nc2ncnc3cc4c(cc23)N(C(=O)/C=C/CN(C)C)CCCO4)c1`, the IC50 with NCI-N87 [2] was above 10 µM; in the experiment on A-431 [3] it was 1.75 µM; with NCI-H1975 [4], 1.86 µM; in the experiment “cells”, above 10 µM; in the experiment with BT-474 [5], above 10 µM; in experiment [6] it was above 10 µM.

In the case of `C#Cc1cccc(Nc2ncnc3cc4c(cc23)N(C(=O)/C=C/CN2CCC(C)CC2)CCO4)c1`, the IC50 in experiment [1] was 0.005 µM; with NCI-N87 [2], 0.25 µM; with A-431 [3] it was 0.4 µM; in the experiment on NCI-H1975 [4], 0.89 µM; in “cells”, 1.67 µM; with BT-474 [5], 1.38 µM. For the same compound, the IC50 in experiment [6] came out at 0.082 µM; in experiment [7] it was 0.33 µM.

In the case of `C#Cc1cccc(Nc2ncnc3cc4c(cc23)N(C(=O)/C=C/CN2CCCCC2)CCO4)c1`, the IC50 in experiment [1] is 0.004 µM; in the experiment on NCI-N87 [2], 0.16 µM; with A-431 [3], 0.34 µM; in the experiment with NCI-H1975 [4] it was 0.87 µM; in “cells”, 0.55 µM; with BT-474 [5], 0.87 µM. Besides, the IC50 is 0.042 µM in experiment [6] and 0.29 µM in experiment [7].

Turning to `C#Cc1cccc(Nc2ncnc3cc4c(cc23)N(C(=O)/C=C/CN2CCCC2)CCCO4)c1`, the concentration for half-maximal inhibition (IC50) with NCI-N87 [2] was above 10 µM; in the experiment on A-431 [3] it was 1.82 µM; in the experiment with NCI-H1975 [4] it was 1.74 µM; in “cells” it was above 10 µM; in the experiment on BT-474 [5] it was above 10 µM; in [6], above 10 µM.

On to `C#Cc1cccc(Nc2ncnc3cc4c(cc23)N(C(=O)/C=C/CN2CCCCC2C)CCO4)c1` (stereo not given), for which the IC50 in the experiment on NCI-N87 [2] was found to be 0.27 µM; in the experiment with A-431 [3] it was 0.69 µM; in the experiment on NCI-H1975 [4] it was 1.23 µM; in the experiment “cells” it was 0.95 µM; with BT-474 [5] it was 1.15 µM; in experiment [7], 0.29 µM.

With `C#Cc1cccc(Nc2ncnc3cc4c(cc23)N(C(=O)/C=C/CN2CCCCC2C)CCCO4)c1` (stereo not given), the IC50 (in the experiment on NCI-N87 [2]; in the experiment with A-431 [3]; in the experiment with NCI-H1975 [4]; in the experiment “cells”; with BT-474 [5]; in experiment [6]) was above 10 µM throughout.

In the case of `C#Cc1cccc(Nc2ncnc3cc4c(cc23)N(C(=O)/C=C/CN(C)C)CCO4)c1`, the IC50 in experiment [1] worked out at 0.003 µM; in the experiment with NCI-N87 [2], 0.046 µM; in the experiment with A-431 [3], 0.23 µM; with NCI-H1975 [4] it was 0.3 µM; in “cells” it was 0.14 µM; in the experiment with BT-474 [5] it was 0.24 µM. In addition, the IC50 is 0.046 µM in experiment [6] and 0.25 µM in experiment [7]. The Ratio IC50 in the experiment with NCI-N87 [8] was above 210; in the experiment with A-431 [9], 3.3; in the experiment with NCI-N87 [10], 22; in the experiment on Calu-3 [11], 7.1; with BT-474 [12], 1.5; in the experiment on A-431 [13], 2.4. The Ratio IC50 in the experiment with BT-474 [14] was above 42; in the experiment on NCI-H1975 [15], 18; in the experiment with Calu-3 [16], 6.6; in the experiment on NCI-H1975 [17], 33.
